# pKi: −log10 of the molar value.
# Experiments:
# Rattus norvegicus [1] = species: Rattus norvegicus; assay: Effective dose in Drug Discrimination studies in LSD(d-lysergic acid N,N-diethylamide) trained rats. No. of animals tested 15; format: functional
# In short: (§1)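 Male Sprague–Dawley rats (200–220 g) trained in a two-lever, FR50 food task to tell LSD tartrate (0.08 mg/kg ip) from saline. Test drugs were given ip in 0.9% saline 30 min before extinction sessions. The first lever reaching 50 presses was scored; no completion within 5 min counted as disruption.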
# Rattus norvegicus [2] = species: Rattus norvegicus; assay: Effective dose for behavioral activity or hallucinogenic potential in drug discrimination studies in LSD(d-lysergic acid N,N-diethylamide) trained rats; format: functional; parameters: unit not given here; in short: as §1
# [3] = target: T1, 5-hydroxytryptamine receptor 2A (Homo sapiens, UniProt P28223); assay: Agonistic activity at cloned human 5-hydroxytryptamine 2A receptor using [125I]DOI as radioligand; format: functional
# T1 sequence (P28223 whole entry): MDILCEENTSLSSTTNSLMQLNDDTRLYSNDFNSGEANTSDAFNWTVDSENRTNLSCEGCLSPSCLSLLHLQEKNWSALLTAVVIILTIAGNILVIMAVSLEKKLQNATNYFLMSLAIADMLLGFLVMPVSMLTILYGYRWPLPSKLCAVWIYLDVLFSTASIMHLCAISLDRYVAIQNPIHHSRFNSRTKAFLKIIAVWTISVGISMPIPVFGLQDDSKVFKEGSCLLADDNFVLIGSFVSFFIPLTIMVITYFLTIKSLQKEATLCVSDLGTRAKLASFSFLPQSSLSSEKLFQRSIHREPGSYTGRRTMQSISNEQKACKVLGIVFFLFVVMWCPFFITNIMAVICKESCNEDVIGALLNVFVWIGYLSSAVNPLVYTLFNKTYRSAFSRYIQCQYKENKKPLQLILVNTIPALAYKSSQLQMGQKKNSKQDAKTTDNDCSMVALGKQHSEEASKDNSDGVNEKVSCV
# In short: (§2)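 AV12 hamster fibroblast membranes stably expressing the human receptor. Final buffer: 10 μM pargyline, 9.75 mM MgCl2, 0.5 mM EDTA, 0.1% Na ascorbate, 50 mM Tris HCl pH 7.4. [125I]DOI was at about 0.07–0.15 nM, with about 40 μg (2A) or 30 μg (2C) protein, for 30 min at 37 °C. Nonspecific binding: 1 μM ketanserin (2A) or 10 μM mianserin (2C). Read by filtration and gamma counting.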
# [4] = target: T2, 5-hydroxytryptamine receptor 2B (Homo sapiens, UniProt P41595); assay: Antagonistic activity at cloned human 5-hydroxytryptamine 2B receptor using [3H]rauwolscine as radioligand; format: functional
# T2 sequence (P41595 whole entry): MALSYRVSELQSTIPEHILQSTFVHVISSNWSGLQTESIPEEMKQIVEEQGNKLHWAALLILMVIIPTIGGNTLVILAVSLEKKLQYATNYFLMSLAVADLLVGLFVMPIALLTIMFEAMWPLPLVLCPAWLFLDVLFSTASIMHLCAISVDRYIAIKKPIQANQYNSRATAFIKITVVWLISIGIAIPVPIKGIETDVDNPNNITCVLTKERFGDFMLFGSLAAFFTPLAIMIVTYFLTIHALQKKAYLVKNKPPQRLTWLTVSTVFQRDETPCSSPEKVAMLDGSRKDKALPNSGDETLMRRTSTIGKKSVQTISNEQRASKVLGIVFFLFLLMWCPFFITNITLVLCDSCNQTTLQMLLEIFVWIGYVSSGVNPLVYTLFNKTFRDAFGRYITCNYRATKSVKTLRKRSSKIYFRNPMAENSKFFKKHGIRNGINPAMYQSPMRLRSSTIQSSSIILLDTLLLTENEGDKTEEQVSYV
# In short: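 Human 5-HT2B membranes from stably transformed AV12 cells in Tris HCl pH 7.4. Competition against 2 nM [3H]rauwolscine (final), with 500 nM efaroxan to mask α2 sites, in 50 mM Tris HCl pH 7.4. Incubated 20 min at 37 °C, then filtered. Nonspecific binding with 10 μM 1-naphthylpiperazine.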
# [5] = target: T1, 5-hydroxytryptamine receptor 2A; assay: Antagonistic activity at cloned human 5-hydroxytryptamine 2A receptor using [3H]ketanserin as radioligand; format: functional
# In short: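 Human 5-HT2A expressed in AV12 cell membranes. The 0.8 mL assay held 50 mM Tris HCl, 100 nM prazosin to block α1 sites, 0.4–0.5 nM [3H]ketanserin and varying competitor, final pH 7.6. Incubated 15 min at 37 °C, then filtered and washed. Mianserin 3 μM defined nonspecific binding. Read by liquid scintillation.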
# [6] = target: T3, 5-hydroxytryptamine receptor 1A (Rattus norvegicus, UniProt P19327); assay: Binding affinity towards rat hippocampal 5-hydroxytryptamine 1A receptor using [3H]8-OH-DPAT as radioligand; format: tissue-based, Hippocampus
# T3 sequence (P19327 whole entry): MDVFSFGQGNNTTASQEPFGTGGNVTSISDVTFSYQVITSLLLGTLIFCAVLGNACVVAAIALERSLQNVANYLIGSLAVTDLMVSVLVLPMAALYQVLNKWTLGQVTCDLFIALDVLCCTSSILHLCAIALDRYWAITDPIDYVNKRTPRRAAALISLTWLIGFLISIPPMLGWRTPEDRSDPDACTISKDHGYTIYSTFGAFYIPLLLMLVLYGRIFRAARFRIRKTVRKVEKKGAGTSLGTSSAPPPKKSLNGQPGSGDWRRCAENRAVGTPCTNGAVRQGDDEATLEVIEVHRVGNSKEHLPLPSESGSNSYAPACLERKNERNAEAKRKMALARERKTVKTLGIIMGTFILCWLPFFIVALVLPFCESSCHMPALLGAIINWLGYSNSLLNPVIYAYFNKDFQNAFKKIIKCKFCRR
# In short: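 Hippocampus pooled from male Sprague–Dawley rats (175–199 g), homogenised in sucrose and frozen. Membranes washed and preincubated twice at 37 °C in Tris HCl pH 7.4 with EDTA, ascorbate and pargyline. Assay: 0.75 nM [3H]-8-OH-DPAT, 200–400 μg protein, 15 min at 37 °C, GF/C filtration. Nonspecific binding: 10 μM 5-HT. Run in triplicate; expressed as Ki.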
# [7] = target: T2, 5-hydroxytryptamine receptor 2B; assay: Agonistic activity at cloned human 5-hydroxytryptamine 2B receptor using [3H]-5-HT as radioligand; format: functional
# In short: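 Membranes from AV12 hamster fibroblasts stably expressing human 5-HT2B, lysed hypotonically in 50 mM Tris HCl pH 7.4. Competition against about 2 nM [3H]-5-HT (free level measured) in 50 mM Tris, 3 mM CaCl2, 10 μM pargyline, 0.1% ascorbic acid, pH 7.4. Drug dilutions spanned 6 log units. About 100-150 μg protein per tube, 15 min at 37 °C, in triplicate. Nonspecific binding with 10 μM 5-HT or 1-NP. Filtration, then scintillation counting.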
# [8] = target: T4, 5-hydroxytryptamine receptor 2C (Homo sapiens, UniProt P28335); assay: Agonistic activity at cloned human 5-hydroxytryptamine 2C receptor using [125I]DOI as radioligand; format: functional; in short: as §2
# T4 sequence (P28335 whole entry): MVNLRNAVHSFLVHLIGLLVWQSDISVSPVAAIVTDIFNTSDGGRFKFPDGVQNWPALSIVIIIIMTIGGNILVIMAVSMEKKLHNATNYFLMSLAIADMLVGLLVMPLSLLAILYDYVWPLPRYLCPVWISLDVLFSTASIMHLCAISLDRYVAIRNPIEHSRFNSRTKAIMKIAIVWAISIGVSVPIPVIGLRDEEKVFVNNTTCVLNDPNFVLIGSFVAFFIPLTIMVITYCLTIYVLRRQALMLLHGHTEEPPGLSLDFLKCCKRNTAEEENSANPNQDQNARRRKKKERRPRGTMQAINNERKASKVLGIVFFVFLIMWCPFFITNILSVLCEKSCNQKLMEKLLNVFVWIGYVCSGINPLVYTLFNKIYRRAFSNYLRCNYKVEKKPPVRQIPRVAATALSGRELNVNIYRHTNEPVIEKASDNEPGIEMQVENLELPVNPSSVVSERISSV
# [9] = target: T4, 5-hydroxytryptamine receptor 2C; assay: Antagonistic activity at cloned human 5-hydroxytryptamine 2C receptor using [3H]mesulergine as radioligand; format: functional
# In short: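 AV12 membranes expressing human 5-HT2C. The 0.8 mL assay held 0.74–0.82 nM [3H]mesulergine, varying competitor and Tris HCl, final pH 7.6. Incubated 30 min at 37 °C, then filtered, washed and counted by liquid scintillation. Mianserin defined nonspecific binding.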
# [10] = target: 5-hydroxytryptamine receptor 2A (Rattus norvegicus, UniProt P14842); assay: Binding affinity towards rat cortical 5-hydroxytryptamine 2A receptor using [3H]ketanserin as radioligand
# Chain of 5-hydroxytryptamine receptor 2A (Rattus norvegicus, UniProt P14842) (P14842 whole entry): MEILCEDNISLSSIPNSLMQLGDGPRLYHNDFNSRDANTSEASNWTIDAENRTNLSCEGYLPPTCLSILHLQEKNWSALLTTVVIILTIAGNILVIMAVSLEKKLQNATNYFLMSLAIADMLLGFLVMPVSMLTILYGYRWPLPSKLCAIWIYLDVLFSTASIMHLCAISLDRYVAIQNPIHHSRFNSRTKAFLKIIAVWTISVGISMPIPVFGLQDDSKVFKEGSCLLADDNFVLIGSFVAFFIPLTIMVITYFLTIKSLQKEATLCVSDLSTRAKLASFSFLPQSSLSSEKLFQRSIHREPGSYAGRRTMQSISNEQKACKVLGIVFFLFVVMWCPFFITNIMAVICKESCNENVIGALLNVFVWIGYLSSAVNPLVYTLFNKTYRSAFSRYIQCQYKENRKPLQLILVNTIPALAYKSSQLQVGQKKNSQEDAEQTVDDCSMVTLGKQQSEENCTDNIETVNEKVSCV
Compound,ED50 (Rattus norvegicus [2]),pKi [6],pKi [10],other results
CCN(CC)C(=O)[C@@H]1C=C2c3cccc4[nH]cc(c34)C[C@H]2N(C)C1 [LYSERGIDE],–,–,–,ED50 (Rattus norvegicus [1]): 40 µmol/kg
Cc1c2c(c(CC(C)N)c3c1OCC3)OCC2 (stereo unspecified),780,–,–,–
CC(N)Cc1c2c(c(Br)c3c1OCC3)OCC2 (stereo unspecified),61,8.37,7.74,pKi [3]: 9.32; pKi [4]: 8.94; pKi [5]: 7.97; pKi [7]: 8.80; pKi [8]: 9.52; pKi [9]: 8.64
NCCc1c2c(c(Br)c3c1OCC3)OCC2,–,9.10,7.47,–
NCCc1c2c(cc3c1OCC3)OCC2,1430,8.28,5.64,–
CC(N)Cc1c2c(cc3c1OCC3)OCC2 (stereo unspecified),64000,7.54,5.70,–
COc1cc(Br)c2c(c1CC(C)N)CCO2 (stereo unspecified),570,–,–,–
COc1cc(CC(C)N)c(OC)cc1Br (stereo unspecified) [BROLAMFETAMINE],–,8.21,–,–

# From ChEMBL document CHEMBL1129247, “Dihydrobenzofuran analogues of hallucinogens. 3. Models of 4-substituted (2,5-dimethoxyphenyl)alkylamine derivatives with rigidified methoxy groups” (J Med Chem, 1996)
